Data: ChEMBL document CHEMBL2086248, “Synthesis of some novel 1-(2-naphthyl)-2-(imidazol-1-yl)ethanone oxime ester derivatives and evaluation of their anticonvulsant activity” (Eur J Med Chem, 2012)
Active and inactive are the calls of the source.

Legend:
Mus musculus [1] = assay: Anticonvulsant activity in mouse assessed as protection against subcutaneous pentylenetetrazole-induced seizures at 100 mg/kg, ip after 4 hrs; type: functional, organism-based; parameters: dose 100 mg/kg
Summary of the method: (§1)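 Swiss albino mice (20-24 g) were dosed ip with a suspension in 30% aqueous PEG 400 and challenged 0.5 h or 4 h later. Protection meant no threshold seizure (clonic spasms lasting at least 5 s). Scored as number protected/number tested, one mouse per dose and time.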

Mus musculus [2] = assay: Neurotoxicity in mouse assessed as motor impairment at 30 mg/kg, ip after 4 hrs by rotarod test; type: toxicity, organism-based; parameters: dose 30 mg/kg, route intraperitoneal; settings: in vivo
Summary of the method: (§2)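 Swiss albino mice (20-24 g) were dosed ip with a suspension in 30% aqueous PEG 400 and tested 0.5 h or 4 h later. They were placed on a knurled wooden rod 1 inch in diameter, rotating at 6 rpm. Toxicity meant failure to stay on the rod for at least 1 min in each of three trials. Scored as number toxic/number tested (4 mice at 0.5 h, 2 at 4 h).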

Mus musculus [3] = assay: Anticonvulsant activity in mouse assessed as protection against subcutaneous pentylenetetrazole-induced seizures at 100 mg/kg, ip after 0.5 hrs; type: functional, organism-based; parameters: dose 100 mg/kg; summary of the method: as §1
Mus musculus [4] = assay: Anticonvulsant activity in mouse assessed as protection against subcutaneous pentylenetetrazole-induced seizures at 30 mg/kg, ip after 4 hrs; type: functional, organism-based; parameters: dose 30 mg/kg; summary of the method: as §1
Mus musculus [5] = assay: Anticonvulsant activity in mouse assessed as protection against maximal electroshock-induced seizures at 30 mg/kg, ip after 4 hrs; type: functional, organism-based; parameters: dose 30 mg/kg
Summary of the method: (§3)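 Swiss albino mice (20-24 g) received an ip suspension in 30% aqueous PEG 400 and were tested 0.5 h and 4 h after dosing. Shock was delivered through corneal electrodes from a constant current unit, with 0.9% saline dropped into the eyes first. Protection meant abolition of the hind limb tonic extension. Scored as number protected/number tested, one mouse per dose and time.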

Mus musculus [6] = assay: Neurotoxicity in mouse assessed as motor impairment at 100 mg/kg, ip after 4 hrs by rotarod test; type: toxicity, organism-based; parameters: dose 100 mg/kg, route intraperitoneal; settings: in vivo; summary of the method: as §2
Mus musculus [7] = assay: Neurotoxicity in mouse assessed as motor impairment at 300 mg/kg, ip after 4 hrs by rotarod test; type: toxicity, organism-based; parameters: dose 300 mg/kg, route intraperitoneal; settings: in vivo; summary of the method: as §2
Mus musculus [8] = assay: Anticonvulsant activity in mouse assessed as protection against subcutaneous pentylenetetrazole-induced seizures at 300 mg/kg, ip after 4 hrs; type: functional, organism-based; parameters: dose 300 mg/kg; summary of the method: as §1
Mus musculus [9] = assay: Anticonvulsant activity in mouse assessed as protection against maximal electroshock-induced seizures at 300 mg/kg, ip after 4 hrs; type: functional, organism-based; parameters: dose 300 mg/kg; summary of the method: as §3
Mus musculus [10] = assay: Anticonvulsant activity in mouse assessed as protection against maximal electroshock-induced seizures at 300 mg/kg, ip after 0.5 hrs; type: functional, organism-based; parameters: dose 300 mg/kg; summary of the method: as §3
Mus musculus [11] = assay: Anticonvulsant activity in mouse assessed as protection against maximal electroshock-induced seizures at 100 mg/kg, ip after 4 hrs; type: functional, organism-based; parameters: dose 100 mg/kg; summary of the method: as §3
Mus musculus [12] = assay: Anticonvulsant activity in mouse assessed as protection against subcutaneous pentylenetetrazole-induced seizures at 300 mg/kg, ip after 0.5 hrs; type: functional, organism-based; parameters: dose 300 mg/kg; summary of the method: as §1
Mus musculus [13] = assay: Neurotoxicity in mouse assessed as motor impairment at 30 mg/kg, ip after 0.5 hrs by rotarod test; type: toxicity, organism-based; parameters: dose 30 mg/kg, route intraperitoneal; settings: in vivo; summary of the method: as §2
Mus musculus [14] = assay: Anticonvulsant activity in mouse assessed as protection against maximal electroshock-induced seizures at 30 mg/kg, ip after 0.5 hrs; type: functional, organism-based; parameters: dose 30 mg/kg; summary of the method: as §3
Mus musculus [15] = assay: Anticonvulsant activity in mouse assessed as protection against subcutaneous pentylenetetrazole-induced seizures at 30 mg/kg, ip after 0.5 hrs; type: functional, organism-based; parameters: dose 30 mg/kg; summary of the method: as §1
Mus musculus [16] = assay: Anticonvulsant activity in mouse assessed as protection against maximal electroshock-induced seizures at 100 mg/kg, ip after 0.5 hrs; type: functional, organism-based; parameters: dose 100 mg/kg; summary of the method: as §3
Mus musculus [17] = assay: Neurotoxicity in mouse assessed as motor impairment at 300 mg/kg, ip after 0.5 hrs by rotarod test; type: toxicity, organism-based; parameters: dose 300 mg/kg, route intraperitoneal; settings: in vivo; summary of the method: as §2
Mus musculus [18] = assay: Neurotoxicity in mouse assessed as motor impairment at 100 mg/kg, ip after 0.5 hrs by rotarod test; type: toxicity, organism-based; parameters: dose 100 mg/kg, route intraperitoneal; settings: in vivo; summary of the method: as §2

SMILES	Activity (Mus musculus [1])	Activity (Mus musculus [2])	Activity (Mus musculus [3])	Activity (Mus musculus [4])	Activity (Mus musculus [5])	Activity (Mus musculus [6])	Activity (Mus musculus [7])	Activity (Mus musculus [8])	Activity (Mus musculus [9])	Activity (Mus musculus [10])	Activity (Mus musculus [11])	Activity (Mus musculus [12])	Activity (Mus musculus [13])	Activity (Mus musculus [14])	Activity (Mus musculus [15])	Activity (Mus musculus [16])	Activity (Mus musculus [17])	Activity (Mus musculus [18])
NC(=O)N1c2ccccc2C=Cc2ccccc21 [CARBAMAZEPINE]	Active	Non-toxic	inactive	inactive	inactive	Non-toxic	Non-toxic	Active	Active	Active	Active	Active	Non-toxic	Active	inactive	Active	Toxic	Non-toxic
O=C(O/N=C(\Cn1ccnc1)c1ccc2ccccc2c1)c1cccc([N+](=O)[O-])c1	inactive	Non-toxic	inactive	inactive	inactive	Non-toxic	Non-toxic	inactive	Active	inactive	inactive	inactive	Non-toxic	inactive	inactive	inactive	Non-toxic	Non-toxic
CC(C)CC(=O)O/N=C(\Cn1ccnc1)c1ccc2ccccc2c1.Cl	inactive	Non-toxic	inactive	inactive	inactive	Non-toxic	Non-toxic	inactive	Active	Active	Active	inactive	Non-toxic	inactive	inactive	Active	Non-toxic	Non-toxic
Cc1ccccc1C(=O)O/N=C(\Cn1ccnc1)c1ccc2ccccc2c1	inactive	Non-toxic	inactive	inactive	inactive	Non-toxic	Non-toxic	inactive	Active	Active	inactive	inactive	Non-toxic	inactive	inactive	inactive	Non-toxic	Non-toxic
CCCCCC(=O)O/N=C(\Cn1ccnc1)c1ccc2ccccc2c1.Cl	inactive	Non-toxic	inactive	inactive	inactive	Non-toxic	Non-toxic	inactive	inactive	inactive	inactive	inactive	Non-toxic	inactive	inactive	inactive	Non-toxic	Non-toxic
O=C(O/N=C(\Cn1ccnc1)c1ccc2ccccc2c1)c1ccccc1	inactive	Non-toxic	inactive	inactive	Active	Non-toxic	Non-toxic	Active	Active	Active	Active	inactive	Non-toxic	inactive	inactive	Active	Non-toxic	Non-toxic
O=C(O/N=C(\Cn1ccnc1)c1ccc2ccccc2c1)c1cccc(Br)c1	inactive	Non-toxic	inactive	inactive	inactive	Non-toxic	Non-toxic	inactive	inactive	Active	inactive	inactive	Non-toxic	inactive	inactive	Active	Non-toxic	Non-toxic
CCC(=O)O/N=C(\Cn1ccnc1)c1ccc2ccccc2c1.Cl	inactive	Non-toxic	inactive	inactive	inactive	Non-toxic	Non-toxic	inactive	inactive	Active	inactive	Active	Non-toxic	inactive	inactive	Active	Non-toxic	Non-toxic
Cl.O=C(ON=C(Cn1ccnc1)c1ccc2ccccc2c1)C1CCCCC1 (mixture of isomers)	inactive	Non-toxic	Active	inactive	inactive	Non-toxic	Non-toxic	inactive	inactive	Active	inactive	Active	Non-toxic	inactive	inactive	Active	Non-toxic	Non-toxic
O=C(O/N=C(\Cn1ccnc1)c1ccc2ccccc2c1)c1cccc(Cl)c1	inactive	Non-toxic	inactive	inactive	inactive	Non-toxic	Non-toxic	inactive	Active	Active	Active	inactive	Non-toxic	inactive	inactive	Active	Non-toxic	Non-toxic
Cc1ccc(C(=O)O/N=C(\Cn2ccnc2)c2ccc3ccccc3c2)cc1	inactive	Non-toxic	Active	inactive	inactive	Non-toxic	Non-toxic	Active	inactive	Active	inactive	Active	Non-toxic	inactive	inactive	Active	Non-toxic	Non-toxic
COc1ccccc1C(=O)O/N=C(\Cn1ccnc1)c1ccc2ccccc2c1	inactive	Non-toxic	Active	inactive	Active	Non-toxic	Non-toxic	inactive	Active	Active	Active	Active	Non-toxic	inactive	inactive	Active	Non-toxic	Non-toxic
